Test results taken from ChEMBL document CHEMBL1139931, “Synthesis and structure-activity relationships of novel pyrimido[1,2-b]indazoles as potential anticancer agents against A-549 cell lines” (2007).

Tested on: A549
Assay: Anticancer activity against human A549 cells at 1 nM after 12 hrs
Assay type: functional
Conditions: A549, 12 h
Summary of the method: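 A-549 cells seeded at 10,000 cells/well in 96-well plates, recovered overnight in 5% CO2, then exposed 12 h to compound at 1 nM/ml (in 1% DMSO in PBS). MTT added from a 5 mg/ml PBS stock, 5 h at 37 °C, medium removed, formazan dissolved in DMSO for 5 min at 37 °C. Growth inhibition read at 550 nm; duplicate runs.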

**Q.** For `Cc1cc(=O)n2nc3c(C#N)c(C(F)(F)F)cc(-c4ccccc4)c3c2[nH]1`, which inhibition at 0.001 µM is on record?
**A.** 0.44%

**Q.** How did the inhibition at 0.001 µM turn out when `Cc1cc(-c2ccccc2)nc2c3c(C(F)(F)F)cc(-c4ccccc4)c(C#N)c3nn12` was run?
**A.** 13.3%

**Q.** `Cc1cc(C)n2nc3c(C#N)c(-c4ccccc4)cc(C(F)(F)F)c3c2n1` was tested. Which inhibition at 0.001 µM did it give?
**A.** 3.74%

**Q.** With `N#Cc1c(C(F)(F)F)cc(-c2ccccc2)c2c1nn1c(-c3ccccc3)cc(-c3ccccc3)nc21` as the molecule, how does the inhibition at 0.001 µM read?
**A.** 5.96%

**Q.** `Cc1ccc(-c2cc(C(F)(F)F)n3nc4c(C#N)c(C(F)(F)F)cc(-c5ccccc5)c4c3n2)cc1` was tested. Which inhibition at 0.001 µM did it give?
**A.** 6.77%

**Q.** How did the inhibition at 0.001 µM turn out when `N#Cc1c(C(F)(F)F)cc(-c2ccccc2)c2c1nn1c(C(F)(F)F)cc(C(F)(F)F)nc21` was run?
**A.** 10.2%

**Q.** How did the inhibition at 0.001 µM turn out when `CCOC(=O)c1cnc2c3c(-c4ccccc4)cc(C(F)(F)F)c(C#N)c3nn2c1N` was run?
**A.** 11%

**Q.** Which inhibition at 0.001 µM does the source give for `N#Cc1c(-c2ccccc2)cc(C(F)(F)F)c2c1nn1c(C(F)(F)F)cc(C(F)(F)F)nc21` here?
**A.** 4.54%

**Q.** Which inhibition at 0.001 µM does the source give for `Cc1cc(-c2ccccc2)n2nc3c(C#N)c(C(F)(F)F)cc(-c4ccccc4)c3c2n1` here?
**A.** 4.8%

**Q.** For `N#Cc1c(-c2ccccc2)cc(C(F)(F)F)c2c1nn1c(C(F)(F)F)cc(-c3ccccc3)nc21`, which inhibition at 0.001 µM is on record?
**A.** 16.2%

**Q.** Which inhibition at 0.001 µM does the source give for `N#Cc1c(C(F)(F)F)cc(-c2ccccc2)c2c1nn1c(C(F)(F)F)cc(-c3ccccc3)nc21` here?
**A.** 8.9%

**Q.** How did the inhibition at 0.001 µM turn out when `CCOC(=O)c1cnc2c3c(-c4ccccc4)cc(C(F)(F)F)c(C#N)c3nn2c1O` was run?
**A.** 8.24%

**Q.** With `CCOC(=O)c1cnc2c3c(C(F)(F)F)cc(-c4ccccc4)c(C#N)c3nn2c1N` as the molecule, how does the inhibition at 0.001 µM read?
**A.** 10.7%

**Q.** `Cc1cc(C(F)(F)F)n2nc3c(C#N)c(C(F)(F)F)cc(-c4ccccc4)c3c2n1` was tested. Which inhibition at 0.001 µM did it give?
**A.** 6.44%

**Q.** For `COc1cc([C@@H]2c3cc4c(cc3[C@@H](O[C@@H]3O[C@@H]5CO[C@@H](C)O[C@H]5[C@H](O)[C@H]3O)[C@H]3COC(=O)[C@H]23)OCO4)cc(OC)c1O` [ETOPOSIDE], which inhibition at 0.001 µM is on record?
**A.** 1.15%
